Experiment [1] has as its target T1, Melatonin receptor type 1B (Homo sapiens, UniProt P49286).
T1 sequence (P49286 whole entry): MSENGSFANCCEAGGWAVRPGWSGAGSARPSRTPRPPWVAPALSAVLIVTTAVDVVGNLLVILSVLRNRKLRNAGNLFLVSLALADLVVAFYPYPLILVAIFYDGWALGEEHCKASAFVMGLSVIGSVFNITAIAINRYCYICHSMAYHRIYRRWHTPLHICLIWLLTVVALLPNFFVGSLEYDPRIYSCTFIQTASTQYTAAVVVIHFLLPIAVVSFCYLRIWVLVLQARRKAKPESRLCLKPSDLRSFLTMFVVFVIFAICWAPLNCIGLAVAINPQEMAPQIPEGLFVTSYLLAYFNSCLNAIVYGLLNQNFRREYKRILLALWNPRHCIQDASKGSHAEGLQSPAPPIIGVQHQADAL
Nature of the experiment: Agonist activity at human MT2 receptor expressed in CHO cells by [35S]GTPgamma binding assay. In kind it is functional, cell-based.

The species named for the next experiment is Homo sapiens. Description: Selectivity ratio of Ki for human MT2 receptor to Ki for human MT1 receptor.
The target in experiment [2] is T2, Melatonin receptor type 1A (Homo sapiens, UniProt P48039). Description: Displacement of 2-[125I]iodomelatonin from human MT1 receptor expressed in CHO cells. The format is cell-based. In outline: (§1)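 Membranes from CHO cells stably expressing human MT1 or MT2, grown in DMEM with 10% fetal calf serum, homogenized in Tris/EDTA and pelleted at 95,000g. Incubated with 20 pM 2-[125I]-iodomelatonin and test drug in 50 mM Tris/HCl pH 7.4, 5 mM MgCl2, 120 min at 37 °C. Stopped by filtration onto PEI-soaked GF/B filters. Ki = IC50/(1+[L]/KD) from seven-concentration curves.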
T2 sequence (P48039 whole entry): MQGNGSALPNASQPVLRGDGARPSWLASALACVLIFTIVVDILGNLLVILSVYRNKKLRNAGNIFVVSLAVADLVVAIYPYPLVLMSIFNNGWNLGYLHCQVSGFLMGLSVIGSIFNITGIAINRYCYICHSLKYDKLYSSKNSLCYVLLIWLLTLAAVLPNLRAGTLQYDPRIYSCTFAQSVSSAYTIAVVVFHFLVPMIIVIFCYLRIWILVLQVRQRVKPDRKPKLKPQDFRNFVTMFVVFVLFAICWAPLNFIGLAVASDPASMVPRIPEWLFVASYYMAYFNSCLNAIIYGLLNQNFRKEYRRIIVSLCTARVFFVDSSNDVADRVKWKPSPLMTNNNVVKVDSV

Experiment [3] addresses T1, Melatonin receptor type 1B. Description: Displacement of 2-[125I]iodomelatonin from human MT2 receptor expressed in CHO cells. The format is cell-based. In outline:
as §1

Experiment [4] deals with T2, Melatonin receptor type 1A. Nature of the experiment: Agonist activity at human MT1 receptor expressed in CHO cells by [35S]GTPgamma binding assay. In kind it is functional, cell-based.

As for `O=C(NCCc1cccc2ccc(OCCCCOc3ccc4cccc(CCNC(=O)C5CC5)c4c3)cc12)C1CC1`, a half-maximal effect in experiment [1] (EC50) was put at 134 nM. Moreover, in the experiment filed under Homo sapiens, the Ratio Ki was found to be 13. For the same molecule, the inhibition constant Ki in experiment [2] came to 1.01 nM; in experiment [3], 13.6 nM.

As for `CC(=O)NCCc1cccc2ccc(OCCCCOc3ccc4[nH]cc(CCNC(C)=O)c4c3)cc12`, it took 2.38 nM to reach a half-maximal effect in experiment [4] (EC50). The Ratio Ki in the experiment filed under Homo sapiens was 21. In addition, the Ki in experiment [2] amounted to 4.04 nM; in experiment [3], 84.3 nM.

As for `C=CCC(=O)NCCc1cccc2ccc(OCCCCOc3ccc4cccc(CCNC(C)=O)c4c3)cc12`, in experiment [4], the concentration giving a half-maximal response (EC50) came out at 12 nM. Further, in the experiment listed under Homo sapiens, the Ratio Ki worked out at 11. Further, the Ki in experiment [2] is 0.79 nM; in experiment [3], 8.45 nM.

The molecule `COC(=O)Cc1cccc2ccc(OCCCCOc3ccc4cccc(CCNC(C)=O)c4c3)cc12` displayed a half-maximal effective concentration (EC50) in experiment [4] of 2.89 nM. For the same molecule, the Ratio Ki in the experiment filed under Homo sapiens turned out to be 26. The figures for the Ki in experiment [2] and in experiment [3] were 0.07 nM and 1.84 nM, respectively.

For the molecule `CC(=O)NCCc1cccc2ccc(OCCCCOc3ccc4cccc(CCNC(C)=O)c4c3)cc12`, the half-maximal effective concentration (EC50) was found to be 73 nM in experiment [4] and 405 nM in experiment [1]. The Ratio Ki in the experiment listed under Homo sapiens was determined as 120.

For the molecule `C=CCC(=O)NCCc1cccc2ccc(OCCCCOc3ccc4cccc(CCNC(=O)CC=C)c4c3)cc12`, the EC50 came to 16.1 nM in experiment [4] and 40.2 nM in experiment [1]. Besides, in the experiment filed under Homo sapiens, the Ratio Ki was 12. For the same molecule, the Ki was 0.92 nM in experiment [2] and 10.9 nM in experiment [3].

As for `CC(=O)NCCc1cccc2ccc(OCCCCOc3ccc4cccc(CC(=O)O)c4c3)cc12`, the EC50 in experiment [4] was found to be 3.14 nM. Further, in the experiment listed under Homo sapiens, the Ratio Ki came to 5. Also, the inhibition constant (Ki) in experiment [2] worked out at 9.1 nM; in experiment [3], 45.8 nM.

Turning to `CC(=O)NCCc1cccc2ccc(OCCCCOc3ccc4scc(CCNC(C)=O)c4c3)cc12`, the EC50 is 1.94 nM in experiment [4] and 20.6 nM in experiment [1]. Besides, in the experiment filed under Homo sapiens, the Ratio Ki was found to be 5. The Ki amounted to 3.47 nM in experiment [2] and 16.9 nM in experiment [3].

On to `CC(=O)NCCc1cccc2ccc(OCCCCOc3ccc4cccc(CCNC(=O)C5CC5)c4c3)cc12`, for which, in experiment [4], the EC50 was 9.1 nM. In addition, in the experiment listed under Homo sapiens, the Ratio Ki was found to be 10. In addition, the Ki in experiment [2] is 1.07 nM; in experiment [3] it was 11.1 nM.

Regarding `CC(=O)NCCc1cccc2ccc(OCCCCOc3ccc(-c4ccc(C(=O)O)cc4)cc3)cc12`, the 50% effective concentration (EC50) in experiment [4] came to 26.1 nM. Moreover, the Ratio Ki in the experiment listed under Homo sapiens amounted to 93. Besides, the inhibition constant (Ki) turned out to be 0.55 nM in experiment [2] and 51.3 nM in experiment [3].

As for `CC(=O)NCCc1cccc2ccc(-c3ccc4cccc(CCNC(C)=O)c4c3)cc12`, in the experiment listed under Homo sapiens, the Ratio Ki stood at 70.

For `COC(=O)C(C)c1ccc2cc(OCCCCOc3ccc4cccc(CCNC(C)=O)c4c3)ccc2c1` (centres undefined), the EC50 was 21.7 nM in experiment [4] and 88 nM in experiment [1]. Also, in the experiment listed under Homo sapiens, the Ratio Ki was determined as 11. For the same molecule, the Ki in experiment [2] was determined as 0.37 nM; in experiment [3], 4.22 nM.

As to `O=C(NCCCc1ccc2nc(CCCCc3ccccc3)oc2c1)C1CC1`, in the experiment filed under Homo sapiens, the Ratio Ki turned out to be 35.

In the case of `CC(=O)NCCc1cccc2ccc(OCCCCOc3ccc(-c4ccc(CO)cc4)cc3)cc12`, the figures for the 50% effective concentration (EC50) in experiment [4] and in experiment [1] were 2.37 nM and 26 nM, respectively. Also, the Ratio Ki in the experiment filed under Homo sapiens worked out at 72. The inhibition constant Ki was found to be 0.09 nM in experiment [2] and 6.53 nM in experiment [3].

As for `CC(=O)NCCc1cccc2ccc(OCCCCOc3ccc4occ(CCNC(C)=O)c4c3)cc12`, it took 2.49 nM to reach a half-maximal effect in experiment [4] (EC50). The Ratio Ki in the experiment filed under Homo sapiens turned out to be 10. Further, the Ki in experiment [2] amounted to 1.38 nM; in experiment [3], 13.9 nM.

Turning to `CC(=O)NCCc1cccc2ccc(OCCCCOc3ccc4cc(C(C)C(=O)O)ccc4c3)cc12` (centres undefined), the EC50 amounted to 22 nM in experiment [4] and 161 nM in experiment [1]. Also, the Ratio Ki in the experiment listed under Homo sapiens came to 39. The figures for the Ki in experiment [2] and in experiment [3] were 1.51 nM and 59.1 nM, respectively.

On to `CC(=O)NCCc1cccc2ccc(OCCCCOc3ccc4cccc(CCNC(=O)c5ccco5)c4c3)cc12`, for which the concentration for a half-maximal effect (EC50) in experiment [4] turned out to be 11.2 nM. In addition, the Ratio Ki in the experiment listed under Homo sapiens stood at 18. For the same molecule, the Ki stood at 0.64 nM in experiment [2] and 11.8 nM in experiment [3].

In experiment [4], `COC(=O)c1ccc(-c2ccc(OCCCCOc3ccc4cccc(CCNC(C)=O)c4c3)cc2)cc1` displayed an EC50 of 46.2 nM. Moreover, the Ratio Ki in the experiment listed under Homo sapiens came out at 8. The results for the Ki in experiment [2] and in experiment [3] were 2.37 nM and 19.1 nM, respectively.

With `CC(=O)NCCc1cccc2ccc(OCCCCOc3ccc4c(c3)C(CCNC(C)=O)CCC4)cc12` (centres undefined), in experiment [4], a half-maximal response (EC50) required 7.75 nM. Further, the Ratio Ki in the experiment filed under Homo sapiens was 26. The figures for the inhibitory constant (Ki) in experiment [2] and in experiment [3] were 0.26 nM and 6.79 nM, respectively.

Broadly, the EC50 is the midpoint of the concentration-response curve. High values mean lower potency in that assay, low ones higher potency in that assay. As a reminder, the Ki is a dissociation constant, usually derived from enzyme kinetics or from competition with a known ligand. Higher therefore signals lower affinity.

Source of the values: ChEMBL document CHEMBL1157828, “Design, synthesis and pharmacological evaluation of novel naphthalenic derivatives as selective MT(1) melatoninergic ligands” (Bioorg Med Chem, 2010).
